{
  "source": "ChEMBL document CHEMBL3826935",
  "about": "“Synthesis and Pharmacology of (Pyridin-2-yl)methanol Derivatives as Novel and Selective Transient Receptor Potential Vanilloid 3 Antagonists” (J Med Chem, 2016)",
  "data": [
    {"target": "T1, Transient receptor potential cation channel subfamily V member 3 (Homo sapiens) (UniProt Q8NET8)", "T1 sequence (whole entry)": "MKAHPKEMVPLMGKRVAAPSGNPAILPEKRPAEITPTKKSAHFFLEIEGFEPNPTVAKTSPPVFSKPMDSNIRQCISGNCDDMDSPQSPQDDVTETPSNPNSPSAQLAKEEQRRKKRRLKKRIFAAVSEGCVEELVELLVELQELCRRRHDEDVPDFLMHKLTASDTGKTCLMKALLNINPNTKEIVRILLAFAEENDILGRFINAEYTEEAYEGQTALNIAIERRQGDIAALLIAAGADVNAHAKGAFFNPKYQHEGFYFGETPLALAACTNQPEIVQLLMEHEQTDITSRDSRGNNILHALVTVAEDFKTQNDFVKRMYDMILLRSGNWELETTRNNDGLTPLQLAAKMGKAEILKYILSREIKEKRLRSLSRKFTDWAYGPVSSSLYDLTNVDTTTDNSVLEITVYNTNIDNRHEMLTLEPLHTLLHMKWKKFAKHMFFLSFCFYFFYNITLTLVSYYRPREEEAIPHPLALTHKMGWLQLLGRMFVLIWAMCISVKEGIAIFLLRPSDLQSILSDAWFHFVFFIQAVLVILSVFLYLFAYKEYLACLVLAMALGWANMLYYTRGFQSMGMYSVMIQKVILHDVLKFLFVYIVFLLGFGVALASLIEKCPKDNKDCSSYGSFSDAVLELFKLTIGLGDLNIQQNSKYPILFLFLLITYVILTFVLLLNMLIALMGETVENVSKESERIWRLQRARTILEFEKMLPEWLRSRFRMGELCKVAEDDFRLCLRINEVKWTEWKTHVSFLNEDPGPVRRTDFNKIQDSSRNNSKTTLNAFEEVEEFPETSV", "assay": "Antagonist activity at human TRPV3 expressed in recombinant HEK293 cells assessed as inhibition of 2-APB induced calcium flux by FLIPR analysis", "assay_type": "cell-based", "details": "not given; call rule not given here", "in_short": "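HEK293 cells stably expressing human TRPV3 (I25V variant), plated the day before in DMEM + 10% FBS at 37 °C, 5% CO2. Calcium 4 dye loaded in Ca/Mg-free HEPES D-PBS pH 7.4 for 1–2 h at room temperature. Compound dilutions added with 3 min baseline, then 2-APB at 60 µM final; Ca2+ flux read 3 min on FLIPR. Kb from at least duplicates, averaged across independent runs.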", "units": {"Kb": "nM"}, "values": [
      {"smiles": "O[C@H](c1ccccn1)[C@]1(c2cc(C(F)(F)F)ccn2)C[C@@H](O)C1", "Kb": 320},
      {"smiles": "CN1CC(c2ccc(C(F)(F)F)cc2)(C(O)c2ccccn2)C1", "note": "(stereo not given)", "Kb": 6630},
      {"smiles": "C[C@]1(c2ccc(OC(F)(F)F)cc2)C[C@@](O)(c2ccccn2)CO1", "Kb": 2460},
      {"smiles": "C[C@]1(O)C[C@](c2cc(C(F)(F)F)ccn2)([C@@H](O)c2ccccn2)C1", "Kb": "> 9100"},
      {"smiles": "O[C@H](c1ccccn1)C1(c2cccc(OC(F)(F)F)c2)CCC1", "Kb": 80},
      {"smiles": "C[C@]1(O)C[C@@](c2cccc(C(F)(F)F)c2)([C@H](O)c2ccccn2)C1", "Kb": 300},
      {"smiles": "OC(c1cc(F)ccn1)C1(c2ccc(Cl)c(Cl)c2)CCC1", "note": "(racemic)", "Kb": 640},
      {"smiles": "O[C@H](c1ncccn1)C1(c2ccc(Cl)c(Cl)c2)CCC1", "Kb": 370},
      {"smiles": "O[C@H](c1ccccn1)[C@]1(c2cc(C(F)(F)F)ccn2)C[C@H](O)C1", "Kb": 270},
      {"smiles": "C[C@]1(O)C[C@](c2cccc(C(F)(F)F)c2)([C@H](O)c2ccccn2)C1", "Kb": 1550}
    ]},
    {"tested_on": "Liver microsome", "assay": "Unbound intrinsic clearance in rat liver microsomes after 5 hrs by LC-MS/MS analysis", "assay_type": "ADME", "details": "not given", "in_short": "(§1)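 Microsomal stability run in an automated high-throughput plate format. Intrinsic clearance corrected for nonspecific microsomal binding using measured unbound fraction (fu,mic), reported as unbound Clint in L/h/kg.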", "units": {"CL free": "mL/min/kg"}, "values": [
      {"smiles": "O[C@H](c1ccccn1)[C@]1(c2cc(C(F)(F)F)ccn2)C[C@@H](O)C1", "CL free": 50},
      {"smiles": "CN1CC(c2ccc(C(F)(F)F)cc2)(C(O)c2ccccn2)C1", "note": "(stereo not given)", "CL free": 120},
      {"smiles": "C[C@]1(c2ccc(OC(F)(F)F)cc2)C[C@@](O)(c2ccccn2)CO1", "CL free": 150},
      {"smiles": "C[C@]1(O)C[C@](c2cc(C(F)(F)F)ccn2)([C@@H](O)c2ccccn2)C1", "CL free": 100},
      {"smiles": "O[C@H](c1ccccn1)C1(c2cccc(OC(F)(F)F)c2)CCC1", "CL free": 1720},
      {"smiles": "C[C@]1(O)C[C@@](c2cccc(C(F)(F)F)c2)([C@H](O)c2ccccn2)C1", "CL free": 317},
      {"smiles": "OC(c1cc(F)ccn1)C1(c2ccc(Cl)c(Cl)c2)CCC1", "note": "(racemic)", "CL free": 3850},
      {"smiles": "O[C@H](c1ncccn1)C1(c2ccc(Cl)c(Cl)c2)CCC1", "CL free": 833},
      {"smiles": "O[C@H](c1ccccn1)[C@]1(c2cc(C(F)(F)F)ccn2)C[C@H](O)C1", "CL free": 50},
      {"smiles": "C[C@]1(O)C[C@](c2cccc(C(F)(F)F)c2)([C@H](O)c2ccccn2)C1", "CL free": 67}
    ]},
    {"tested_on": "Liver microsome", "assay": "Unbound intrinsic clearance in human liver microsomes after 5 hrs by LC-MS/MS analysis", "assay_type": "ADME", "details": "not given", "in_short": "as §1", "units": {"CL free": "mL/min/kg"}, "values": [
      {"smiles": "O[C@H](c1ccccn1)[C@]1(c2cc(C(F)(F)F)ccn2)C[C@@H](O)C1", "CL free": 33},
      {"smiles": "CN1CC(c2ccc(C(F)(F)F)cc2)(C(O)c2ccccn2)C1", "note": "(stereo not given)", "CL free": 50},
      {"smiles": "C[C@]1(c2ccc(OC(F)(F)F)cc2)C[C@@](O)(c2ccccn2)CO1", "CL free": 120},
      {"smiles": "C[C@]1(O)C[C@](c2cc(C(F)(F)F)ccn2)([C@@H](O)c2ccccn2)C1", "CL free": 33},
      {"smiles": "O[C@H](c1ccccn1)C1(c2cccc(OC(F)(F)F)c2)CCC1", "CL free": 2220},
      {"smiles": "C[C@]1(O)C[C@@](c2cccc(C(F)(F)F)c2)([C@H](O)c2ccccn2)C1", "CL free": 150},
      {"smiles": "OC(c1cc(F)ccn1)C1(c2ccc(Cl)c(Cl)c2)CCC1", "note": "(racemic)", "CL free": 533},
      {"smiles": "O[C@H](c1ncccn1)C1(c2ccc(Cl)c(Cl)c2)CCC1", "CL free": 267},
      {"smiles": "O[C@H](c1ccccn1)[C@]1(c2cc(C(F)(F)F)ccn2)C[C@H](O)C1", "CL free": 33},
      {"smiles": "C[C@]1(O)C[C@](c2cccc(C(F)(F)F)c2)([C@H](O)c2ccccn2)C1", "CL free": 33}
    ]},
    {"species_on_record": "Rattus norvegicus", "assay": "Cardiotoxicity in rat assessed as increase in cardiac contractility at plasma concentration of 4.7 ug/ml", "assay_type": "toxicity, organism-based", "details": "not given", "values": [
      {"smiles": "O[C@H](c1ccccn1)[C@]1(c2cc(C(F)(F)F)ccn2)C[C@@H](O)C1", "Activity": "Non-toxic"},
      {"smiles": "C[C@]1(O)C[C@](c2cc(C(F)(F)F)ccn2)([C@@H](O)c2ccccn2)C1", "Activity": "Non-toxic"},
      {"smiles": "C[C@]1(O)C[C@@](c2cccc(C(F)(F)F)c2)([C@H](O)c2ccccn2)C1", "Activity": "Non-toxic"},
      {"smiles": "O[C@H](c1ccccn1)[C@]1(c2cc(C(F)(F)F)ccn2)C[C@H](O)C1", "Activity": "Non-toxic"},
      {"smiles": "C[C@]1(O)C[C@](c2cccc(C(F)(F)F)c2)([C@H](O)c2ccccn2)C1", "Activity": "Non-toxic"}
    ]},
    {"species_on_record": "Rattus norvegicus", "assay": "Cardiotoxicity in rat assessed as increase in mean arterial pressure", "assay_type": "toxicity, organism-based, Artery", "details": "in vivo", "values": [
      {"smiles": "O[C@H](c1ccccn1)[C@]1(c2cc(C(F)(F)F)ccn2)C[C@@H](O)C1", "Activity": "Non-toxic"},
      {"smiles": "C[C@]1(O)C[C@](c2cc(C(F)(F)F)ccn2)([C@@H](O)c2ccccn2)C1", "Activity": "Non-toxic"},
      {"smiles": "C[C@]1(O)C[C@@](c2cccc(C(F)(F)F)c2)([C@H](O)c2ccccn2)C1", "Activity": "Non-toxic"},
      {"smiles": "O[C@H](c1ccccn1)[C@]1(c2cc(C(F)(F)F)ccn2)C[C@H](O)C1", "Activity": "Non-toxic"},
      {"smiles": "C[C@]1(O)C[C@](c2cccc(C(F)(F)F)c2)([C@H](O)c2ccccn2)C1", "Activity": "Non-toxic"}
    ]},
    {"target": "T2, Nuclear receptor subfamily 1 group I member 2 (Homo sapiens, UniProt O75469)", "T2 sequence (O75469 whole entry)": "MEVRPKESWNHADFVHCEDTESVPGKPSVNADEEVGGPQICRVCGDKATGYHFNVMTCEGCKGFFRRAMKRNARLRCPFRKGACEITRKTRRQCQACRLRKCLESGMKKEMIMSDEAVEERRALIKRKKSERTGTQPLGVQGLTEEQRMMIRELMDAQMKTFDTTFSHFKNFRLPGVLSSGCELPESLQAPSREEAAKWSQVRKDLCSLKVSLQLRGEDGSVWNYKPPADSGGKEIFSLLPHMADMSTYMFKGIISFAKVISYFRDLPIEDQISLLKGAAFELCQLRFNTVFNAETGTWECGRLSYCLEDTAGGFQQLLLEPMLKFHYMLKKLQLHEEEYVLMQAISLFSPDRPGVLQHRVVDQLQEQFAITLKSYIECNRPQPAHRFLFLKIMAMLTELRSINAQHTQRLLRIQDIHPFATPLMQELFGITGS", "assay": "Activation of human PXR", "assay_type": "ADME", "details": "human", "values": [
      {"smiles": "O[C@H](c1ccccn1)[C@]1(c2cc(C(F)(F)F)ccn2)C[C@@H](O)C1", "Activity": "Not Active"},
      {"smiles": "C[C@]1(O)C[C@](c2cc(C(F)(F)F)ccn2)([C@@H](O)c2ccccn2)C1", "Activity": "Not Active"},
      {"smiles": "C[C@]1(O)C[C@@](c2cccc(C(F)(F)F)c2)([C@H](O)c2ccccn2)C1", "Activity": "Not Active"},
      {"smiles": "O[C@H](c1ccccn1)[C@]1(c2cc(C(F)(F)F)ccn2)C[C@H](O)C1", "Activity": "Not Active"},
      {"smiles": "C[C@]1(O)C[C@](c2cccc(C(F)(F)F)c2)([C@H](O)c2ccccn2)C1", "Activity": "Not Active"}
    ]}
  ]
}
